In ChEMBL document CHEMBL1667862, “Chisopanins A-K, 11 new protolimonoids from Chisocheton paniculatus and their anti-inflammatory activities” (Bioorg Med Chem, 2011):

Key:
RAW264.7 [1] = test: Antiinflammatory activity in mouse RAW264.7 cells assessed as inhibition of LPS-induced nitric oxide production treated 2 hrs before LPS challenge measured after 18 hrs by griess reaction; format: functional, cell-based
Procedure, shortened: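 RAW 264.7 cells seeded at 1 × 10^5 per well in 24-well plates in RPMI 1640 with 10% heat-inactivated FBS, grown 24 h. Pretreated 2 h with compounds (40, 20, 10, 5, 2.5 µM; DMSO ≤0.1% final), then stimulated with LPS 2 µg/mL for 18 h. Nitrite measured. Mean ± SD.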

RAW264.7 [2] = test: Antiinflammatory activity in mouse RAW264.7 cells assessed as inhibition of LPS-induced TNFalpha production treated 2 hrs before LPS challenge measured after 24 hrs by ELISA; format: functional, cell-based; conditions: in the assay text read “measured after 18 hrs” for “measured after 24 hrs”
Procedure, shortened: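 RAW 264.7 cells (RPMI 1640, 10% heat-inactivated FBS, 37 °C, 5% CO2) seeded in 24-well plates, grown 24 h, then exposed to compounds (100, 50, 25, 12.5, 6.25 µM) and LPS as for the nitrite assay. TNF-α in medium measured by mouse ELISA kit. Data as mean ± SD.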

SMILES | IC50 (RAW264.7 [1]) [µM] | IC50 (RAW264.7 [2]) [µM]
CO[C@@H]1O[C@@H]([C@H](O)C(C)(C)O)C[C@H]1[C@H]1CC[C@]2(C)C3=CC[C@H]4C(C)(C)C(=O)CC[C@]4(C)[C@H]3CC[C@@]12C | 29.4 | 54.6
CC(=O)O[C@@H]1CC[C@]2(C)[C@H]3CC[C@]4(C)C(=CC[C@@H]4[C@H]4CO[C@H](C(C)(C)O)[C@H](O)C4)[C@]3(C)[C@H](O)C[C@H]2C1(C)C | > 50 | 73.5
CC(=O)O[C@@H]1CC[C@]2(C)[C@H]3CC[C@]4(C)C(=CC[C@@H]4[C@H]4COC(C)(C)[C@@H](O)[C@H](O)C4)[C@]3(C)[C@H](O)C[C@H]2C1(C)C [CHISIAMOL B] | 16.5 | > 100
CC(=O)O[C@@H]1CC[C@]2(C)[C@H]3CC[C@]4(C)C(=CC[C@@H]4[C@H]4COC(C)(C)[C@@H](O)[C@H](O)C4)[C@]3(C)[C@H](OC(C)=O)C[C@H]2C1(C)C [CHISIAMOL C] | 8.7 | > 100
CO[C@@H]1O[C@@H]([C@H](O)C(C)(C)O)C[C@H]1[C@H]1CC=C2[C@]3(C)[C@H](O)C[C@H]4C(C)(C)[C@H](OC(C)=O)CC[C@]4(C)[C@H]3CC[C@]21C [CHISIAMOL D] | 6.5 | > 100
CO[C@H]1O[C@@H]([C@H](O)C(C)(C)O)C[C@H]1[C@H]1CC=C2[C@]3(C)[C@H](O)C[C@H]4C(C)(C)[C@H](OC(C)=O)CC[C@]4(C)[C@H]3CC[C@]21C [CHISIAMOL E] | 8.9 | > 100
CC(=O)O[C@@H]1CC[C@]2(C)[C@H]3CC[C@]4(C)C(=CC[C@@H]4[C@H]4CO[C@](O)(C(C)(C)O)[C@H](O)C4)[C@]3(C)[C@H](OC(C)=O)C[C@H]2C1(C)C [CHISOPANIN A] | 5.4 | 26.9
CC(=O)O[C@@H]1CC[C@]2(C)[C@H]3CC[C@]4(C)C(=CC[C@@H]4[C@H]4CO[C@](O)(C(C)(C)O)[C@H](O)C4)[C@]3(C)[C@H](O)C[C@H]2C1(C)C [CHISOPANIN B] | 7.9 | 30.7
C=C(C)[C@@H](O)[C@H]1C[C@@H]([C@H]2CC=C3[C@]4(C)[C@H](O)C[C@H]5C(C)(C)[C@H](OC(C)=O)CC[C@]5(C)[C@H]4CC[C@]32C)[C@H](OC)O1 [CHISOPANIN C] | 40 | > 100
C=C(C)[C@@H](O)[C@H]1C[C@@H]([C@H]2CC=C3[C@]4(C)[C@H](O)C[C@H]5C(C)(C)[C@H](OC(C)=O)CC[C@]5(C)[C@H]4CC[C@]32C)[C@H](OCC)O1 [CHISOPANIN D] | > 50 | > 100
CO[C@@H]1O[C@@H]([C@H](O)C(C)(C)OC)C[C@H]1[C@H]1CC=C2[C@]3(C)[C@H](O)C[C@H]4C(C)(C)[C@H](OC(C)=O)CC[C@]4(C)[C@H]3CC[C@]21C [CHISOPANIN E] | 6.2 | > 100
CO[C@H]1O[C@@H]([C@H](O)C(C)(C)OC)C[C@H]1[C@H]1CC=C2[C@]3(C)[C@H](O)C[C@H]4C(C)(C)[C@H](OC(C)=O)CC[C@]4(C)[C@H]3CC[C@]21C [CHISOPANIN F] | 6.9 | > 100
CCO[C@@H]1O[C@@H]([C@H](O)C(C)(C)O)C[C@H]1[C@H]1CC=C2[C@]3(C)[C@H](O)C[C@H]4C(C)(C)[C@H](OC(C)=O)CC[C@]4(C)[C@H]3CC[C@]21C [CHISOPANIN G] | 5.4 | > 100
CCO[C@H]1O[C@@H]([C@H](O)C(C)(C)O)C[C@H]1[C@H]1CC=C2[C@]3(C)[C@H](O)C[C@H]4C(C)(C)[C@H](OC(C)=O)CC[C@]4(C)[C@H]3CC[C@]21C [CHISOPANIN H] | > 50 | > 100
CCOC(C)(C)[C@@H](O)[C@H]1C[C@@H]([C@H]2CC=C3[C@]4(C)[C@H](O)C[C@H]5C(C)(C)[C@H](OC(C)=O)CC[C@]5(C)[C@H]4CC[C@]32C)[C@H](OC)O1 [CHISOPANIN I] | 5.3 | > 100
CCOC(C)(C)[C@@H](O)[C@H]1C[C@@H]([C@H]2CC=C3[C@]4(C)[C@H](O)C[C@H]5C(C)(C)[C@H](OC(C)=O)CC[C@]5(C)[C@H]4CC[C@]32C)[C@@H](OC)O1 [CHISOPANIN J] | 12.3 | > 100
CC(=O)O[C@@H]1CC[C@]2(C)[C@H]3CC[C@]4(C)C(=CC[C@H]4C4=CC(C(O)C(C)(C)O)OC4=O)[C@]3(C)[C@H](O)C[C@H]2C1(C)C (stereo partly specified) [CHISOPANIN K] | 33.4 | 47.4
C[C@@H]1C[C@H]2[C@@H]3CCC4=CC(=O)C=C[C@]4(C)[C@@]3(F)[C@@H](O)C[C@]2(C)[C@@]1(O)C(=O)CO [DEXAMETHASONE] | 0.86 | 
O=c1c(-c2ccc(O)cc2)coc2cc(O)cc(O)c12 [GENISTEIN] |  | 19.1
